Results reported in ChEMBL document CHEMBL1156484, “Hot spots in prion protein for pathogenic conversion” (Proc Natl Acad Sci U S A, 2007).
Active and inactive are the calls of the source. No cut-off for these calls is given here.

Test system: not listed separately
Assay: Cytotoxicity against mouse GT1-7 cells at 1 uM
Format: cell-based
Conditions: gt1-7, 1 µM

| SMILES | Activity |
| --- | --- |
| CCN(CCO)CCNc1ccc(C)c2sc3ccccc3c(=O)c12 | Toxic |
| Cc1ccc(S(=O)(=O)Nc2ccccc2N(C)S(=O)(=O)c2ccc(C)cc2)cc1 | Toxic |
| O=c1n(S(=O)(=O)c2ccc(Cl)cc2)c2ccccc2n1S(=O)(=O)c1ccc(Cl)cc1 | Toxic |
| O=C(CN1CCOCC1)Nc1ccc(Cc2ccc(NC(=O)CN3CCOCC3)cc2)cc1 | Toxic |
| CS(=O)(=O)O[C@H]1C[C@H](n2cc(F)c(=O)[nH]c2=O)O[C@@H]1CO | Toxic |
| C=CCSC1=N/C(=C\c2ccccc2Br)C(=O)S1 | Toxic |
| C=CCc1cc(/C=C2/C(=O)NC(=S)N(CC=C)C2=O)cc(OC)c1O | Toxic |
| CC(=O)[C@H]1CC[C@H]2[C@@H]3C[C@H](O)[C@@H]4C[C@H](O)CC[C@]4(C)[C@H]3CC[C@]12C | Toxic |
| Cc1ccc(N2C(=O)c3ccc(C(=O)OCC(C)C)cc3C2=O)cc1C | Toxic |
| O=C(O)c1ccc(C(=O)O)c(C(=O)Nc2ccc3c(c2)-c2ccccc2C3)c1 | Toxic |
| O=C(CN1CCCCC1)Nc1ccc(Cc2ccc(NC(=O)CN3CCCCC3)cc2)cc1 | Toxic |
| CC1CCCN(C(=O)Nc2ccc(Cc3ccc(NC(=O)N4CCCC(C)C4)cc3)cc2)C1 (configuration not stated) | Toxic |
| O=C1C=CC(=O)N1c1ccc(Cc2ccc(N3C(=O)C=CC3=O)cc2)cc1 | Toxic |
| C[C@]12CCC(=O)C=C1CC[C@@H]1[C@@H]2[C@@H](O)C[C@@]2(C)[C@H]1CC[C@]2(O)C(=O)COC(=O)CCC(=O)O [HYDROCORTISONE HEMISUCCINATE ANHYDROUS] | Toxic |
| O=C(c1ccc(I)c([N+](=O)[O-])c1)c1ccc(I)c([N+](=O)[O-])c1 | Toxic |
| O=C(N/N=C/c1cc(Cl)cc(Cl)c1O)c1cccc(I)c1 | Toxic |
| Cc1ccc(N2C(=O)c3ccc(C(=O)OCC(C)C)cc3C2=O)cc1Cl | Toxic |
| O=C(Nc1ccc2ccccc2c1)c1cccc(C(=O)Nc2ccc3ccccc3c2)c1 | Toxic |
| O=C(Nc1ccc(I)cc1)c1cccc(I)c1 | Toxic |
| O=C(CCl)Nc1ccc(Cc2ccc(NC(=O)CCl)cc2)cc1 | Toxic |
| O=C(Nc1ccc(I)cc1)c1ccccc1I | Toxic |
| O=C(Nc1ccc(Cc2ccc(NC(=O)c3cccc([N+](=O)[O-])c3)cc2)cc1)c1cccc([N+](=O)[O-])c1 | Toxic |

| SMILES | Activity |
| --- | --- |
| O=C(c1cccc(I)c1)c1cccc(I)c1 | Toxic |
| O=C(Nc1ccc(I)cc1C(=O)O)c1ccc(Cl)cc1 | Toxic |
| O=C(Nc1ccc(NC(=O)c2cccc3ccccc23)cc1)c1cccc2ccccc12 | Toxic |
| Cc1c(NC(=O)c2cccc(I)c2)ccc([N+](=O)[O-])c1C | Toxic |
| O=C(O)/C=C/C(=O)Nc1ccc(Cc2ccc(NC(=O)/C=C/C(=O)O)cc2)cc1 | Toxic |
| COc1ccc(C(=O)NNC(=O)c2ccc(OC)c(I)c2)cc1Br | Toxic |
| CCCCOC(=O)c1ccc2c(c1)C(=O)N(c1ccc(Oc3ccccc3)cc1)C2=O | Toxic |
| COc1ccc(C(=O)N=C2C=C(Br)C(=O)C(Br)=C2)cc1 | Toxic |
| O=C(Nc1ccc(Cc2ccc(NC(=O)C(Cl)(Cl)Cl)cc2)cc1)C(Cl)(Cl)Cl | Toxic |
| Cc1nc2c(n1CCO)C(=O)c1nc(C)n(CCO)c1C2=O | Toxic |
| COc1ccccc1C(=O)c1c(C(=O)O)ccc2ccccc12 | Toxic |
| O=C1C=CC(=O)N1c1ccc(Cc2ccc(N3C(=O)C=CC3=O)c(Cl)c2)cc1Cl | Toxic |
| Cc1ccc(C(=O)Nc2cccc([N+](=O)[O-])c2C)cc1I | Toxic |
| O=C(Nc1cc(Cl)c(Cl)cc1Cl)Nc1cc(Cl)c(Cl)cc1Cl | Toxic |
| Cc1sc(C(O)c2sc(C)c(C)c2I)c(I)c1C | Toxic |
| CC(=O)CC(=O)Nc1ccc(Cc2ccc(NC(=O)CC(C)=O)cc2)cc1 | Toxic |
| CC(=O)Nc1ccc(Cc2ccc(NC(C)=O)cc2)cc1 | Toxic |
| COc1ccc(C(=O)c2ccc(Br)c([N+](=O)[O-])c2)cc1C | Toxic |
| O=S(=O)(c1cc(Cl)cc(Br)c1O)c1cc(Cl)cc(Br)c1O | Toxic |
| CCCCOC(=O)c1ccc(NC(=O)Nc2cc(C)ccc2C)cc1 | Toxic |
| COc1ccc(NC(=O)c2cc(Br)ccc2I)cc1Cl | Toxic |

Test system: GT1-7
Assay: Effect on cellular form PrP expression in mouse GT1-7 cells
Format: functional, cell-based
Conditions: not given
Outline: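 Uninfected GT1-7 mouse neuronal cells (~2 × 10^5 per well) treated 15 h after plating, from 100 mM DMSO stocks diluted in medium (solvent control 0.1%), for 72 h. Lysates in Triton X-100/DOC buffer, normalized to 2 mg protein/ml. PrPC detected by Western blot with SAF32 antibody and ECL, then scanned.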

| SMILES | Activity |
| --- | --- |
| O=C(CN1CCCC1)Nc1ccc(Cc2ccc(NC(=O)CN3CCCC3)cc2)cc1 | inactive |

Species: Mus musculus
Assay: Stabilization of recombinant mouse cellular form PrP (23-231) conformation at 10 uM
Conditions: not given

| SMILES | Activity |
| --- | --- |
| O=C(CN1CCCC1)Nc1ccc(Cc2ccc(NC(=O)CN3CCCC3)cc2)cc1 | Stable |

Species: Mus musculus
Assay: Binding affinity to recombinant mouse cellular form PrP (23-231)
Conditions: not given

| SMILES | Activity [×10⁻⁶ M] |
| --- | --- |
| O=C(CN1CCCC1)Nc1ccc(Cc2ccc(NC(=O)CN3CCCC3)cc2)cc1 | 3.9 |

Test system: Mus musculus
Assay: Survival of intraventricularly dosed mouse infected with human transmissible spongiform encephalopathies agent Fukuoka1 at 250 ug/kg, after 42 to 70 days post-infection
Format: functional
Conditions: not given
Outline: (§1)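 4-week-old male ddY mice inoculated in the right temporal lobe with 20 μl of 10% FK-1 (Fukuoka-1) infected brain homogenate. Drug in 5% glucose/saline (10 mg/ml stock, 0.2-μm filtered) given at 250 μg/kg per day by intraventricular osmotic-pump infusion over the stated d.p.i. window. Vehicle-only controls. Mice examined daily for neurological signs; survival analysed by Kaplan–Meier.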

| SMILES | Survival [days] |
| --- | --- |
| O=C(CN1CCCC1)Nc1ccc(Cc2ccc(NC(=O)CN3CCCC3)cc2)cc1 | 132.3 |

Test system: Mus musculus
Assay: Survival of intraventricularly dosed mouse infected with human transmissible spongiform encephalopathies agent Fukuoka1 at 250 ug/kg, after 70 to 98 days post-infection
Format: functional
Conditions: not given
Outline: as §1

| SMILES | Survival [days] |
| --- | --- |
| O=C(CN1CCCC1)Nc1ccc(Cc2ccc(NC(=O)CN3CCCC3)cc2)cc1 | 141.5 |

Test system: not listed separately
Assay: cells
Format: functional, cell-based
Conditions: Mus musculus, GT1-7, 72 h

| SMILES | IC50 [µM] |
| --- | --- |
| O=C(CN1CCCC1)Nc1ccc(Cc2ccc(NC(=O)CN3CCCC3)cc2)cc1 | 1.35 |

Test system: not listed separately
Assay: cells
Format: functional, cell-based
Conditions: Mus musculus, GT1-7

| SMILES | IC50 [µM] |
| --- | --- |
| CCN(CCO)CCNc1ccc(C)c2sc3ccccc3c(=O)c12 | > 100 |
| Cc1ccc(S(=O)(=O)Nc2ccccc2N(C)S(=O)(=O)c2ccc(C)cc2)cc1 | > 100 |
| O=c1n(S(=O)(=O)c2ccc(Cl)cc2)c2ccccc2n1S(=O)(=O)c1ccc(Cl)cc1 | > 100 |
| O=C(CN1CCOCC1)Nc1ccc(Cc2ccc(NC(=O)CN3CCOCC3)cc2)cc1 | > 100 |
| CS(=O)(=O)O[C@H]1C[C@H](n2cc(F)c(=O)[nH]c2=O)O[C@@H]1CO | > 100 |
| C=CCSC1=N/C(=C\c2ccccc2Br)C(=O)S1 | > 100 |
| C=CCc1cc(/C=C2/C(=O)NC(=S)N(CC=C)C2=O)cc(OC)c1O | > 100 |
| CC(=O)[C@H]1CC[C@H]2[C@@H]3C[C@H](O)[C@@H]4C[C@H](O)CC[C@]4(C)[C@H]3CC[C@]12C | > 100 |
| Cc1ccc(N2C(=O)c3ccc(C(=O)OCC(C)C)cc3C2=O)cc1C | > 100 |
| O=C(O)c1ccc(C(=O)O)c(C(=O)Nc2ccc3c(c2)-c2ccccc2C3)c1 | > 100 |
| O=C(CN1CCCCC1)Nc1ccc(Cc2ccc(NC(=O)CN3CCCCC3)cc2)cc1 | > 100 |
| CC1CCCN(C(=O)Nc2ccc(Cc3ccc(NC(=O)N4CCCC(C)C4)cc3)cc2)C1 (configuration not stated) | > 100 |
| O=C1C=CC(=O)N1c1ccc(Cc2ccc(N3C(=O)C=CC3=O)cc2)cc1 | > 100 |
| C[C@]12CCC(=O)C=C1CC[C@@H]1[C@@H]2[C@@H](O)C[C@@]2(C)[C@H]1CC[C@]2(O)C(=O)COC(=O)CCC(=O)O [HYDROCORTISONE HEMISUCCINATE ANHYDROUS] | > 100 |
| O=C(c1ccc(I)c([N+](=O)[O-])c1)c1ccc(I)c([N+](=O)[O-])c1 | > 100 |
| O=C(N/N=C/c1cc(Cl)cc(Cl)c1O)c1cccc(I)c1 | > 100 |
| Cc1ccc(N2C(=O)c3ccc(C(=O)OCC(C)C)cc3C2=O)cc1Cl | > 100 |
| O=C(Nc1ccc2ccccc2c1)c1cccc(C(=O)Nc2ccc3ccccc3c2)c1 | > 100 |
| O=C(Nc1ccc(I)cc1)c1cccc(I)c1 | > 100 |
| O=C(CCl)Nc1ccc(Cc2ccc(NC(=O)CCl)cc2)cc1 | > 100 |
| O=C(Nc1ccc(I)cc1)c1ccccc1I | > 100 |
| O=C(Nc1ccc(Cc2ccc(NC(=O)c3cccc([N+](=O)[O-])c3)cc2)cc1)c1cccc([N+](=O)[O-])c1 | > 100 |

| SMILES | IC50 [µM] |
| --- | --- |
| O=C(c1cccc(I)c1)c1cccc(I)c1 | > 100 |
| O=C(Nc1ccc(I)cc1C(=O)O)c1ccc(Cl)cc1 | > 100 |
| O=C(Nc1ccc(NC(=O)c2cccc3ccccc23)cc1)c1cccc2ccccc12 | > 100 |
| Cc1c(NC(=O)c2cccc(I)c2)ccc([N+](=O)[O-])c1C | > 100 |
| O=C(O)/C=C/C(=O)Nc1ccc(Cc2ccc(NC(=O)/C=C/C(=O)O)cc2)cc1 | > 100 |
| COc1ccc(C(=O)NNC(=O)c2ccc(OC)c(I)c2)cc1Br | > 100 |
| CCCCOC(=O)c1ccc2c(c1)C(=O)N(c1ccc(Oc3ccccc3)cc1)C2=O | > 100 |
| COc1ccc(C(=O)N=C2C=C(Br)C(=O)C(Br)=C2)cc1 | > 100 |
| O=C(Nc1ccc(Cc2ccc(NC(=O)C(Cl)(Cl)Cl)cc2)cc1)C(Cl)(Cl)Cl | > 100 |
| Cc1nc2c(n1CCO)C(=O)c1nc(C)n(CCO)c1C2=O | > 100 |
| COc1ccccc1C(=O)c1c(C(=O)O)ccc2ccccc12 | > 100 |
| O=C1C=CC(=O)N1c1ccc(Cc2ccc(N3C(=O)C=CC3=O)c(Cl)c2)cc1Cl | > 100 |
| Cc1ccc(C(=O)Nc2cccc([N+](=O)[O-])c2C)cc1I | > 100 |
| O=C(Nc1cc(Cl)c(Cl)cc1Cl)Nc1cc(Cl)c(Cl)cc1Cl | > 100 |
| Cc1sc(C(O)c2sc(C)c(C)c2I)c(I)c1C | > 100 |
| CC(=O)CC(=O)Nc1ccc(Cc2ccc(NC(=O)CC(C)=O)cc2)cc1 | > 100 |
| CC(=O)Nc1ccc(Cc2ccc(NC(C)=O)cc2)cc1 | > 100 |
| COc1ccc(C(=O)c2ccc(Br)c([N+](=O)[O-])c2)cc1C | > 100 |
| O=S(=O)(c1cc(Cl)cc(Br)c1O)c1cc(Cl)cc(Br)c1O | > 100 |
| CCCCOC(=O)c1ccc(NC(=O)Nc2cc(C)ccc2C)cc1 | > 100 |
| COc1ccc(NC(=O)c2cc(Br)ccc2I)cc1Cl | > 100 |
